Screening results (PubChem)
Cneo AK release = causes C. neoformans cell lysis; 0.2% of 360,000 active; lysis activity, % at 15 µM; adenylate kinase release luminescence, 4 h; normalised: neutral wells 0, clomiphene wells 100;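 active means mean lysis activity across replicates of at least 80%, whatever share of replicates individually reach that level; inactive means mean lysis activity below 80%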
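Schedule: static 4 h at 37 °C with compound, 1 h detection; system: C. neoformans cells; benchmarks: Clomiphene as positive control; buffer or medium: fresh YPD medium; measure: luminescence rise reflecting yeast cell lysis; measured by: luminescent adenylate kinase detection reagent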
SUMO Mot1 rescue = blocks SUMOylation pathway, rescuing yeast Mot1-301 growth. growth rescue, % at 18.8 µM. 1% of 320,000 active. S. cerevisiae Mot1-301 growth rescue, ATP luminescence, 38.5C; percent above DMSO median, 100 means doubled. AID 2716;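 active means every valid replicate shows activation above 250% relative to neutral control wells; inactive means the rest, any valid replicate at or below 250%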;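 further: OY570 slx delta 5 strain wells were the positive control but not used for scaling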
Statin myotox sup = suppression of simvastatin myotoxicity | AID 602340 | C2C12 myotubes + simvastatin, ATP luminescence, 48 h; scaled: DMSO 0, geranylgeraniol control 100 | 0.78% of 330,000 active | rescue of ATP level, % at 7.49 µM;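 active means mean ATP rescue above about 67%, or every replicate alone reaching that limit, limit read from the data, passing the limit was not always enough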;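 further: myotubes were challenged with 10 µM simvastatin during compound exposure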
* = called active by the depositor; · = no result shown. Compounds with a hit are over-represented: about 1.5% of the library has one in this group of screens.

SMILES | Cneo AK release | SUMO Mot1 rescue | Statin myotox sup
Cn1c(N)c(C(=O)COC(=O)c2ccc(F)cc2Cl)c(=O)n(C)c1=O | -2.5 | -1.9 | 3.9
Cc1nn(C)cc1NC(=O)C[C@H]1CC[C@@H]2[C@@H](COc3ccc(NC(=O)C4CCC4)cc3C(=O)N2C)O1 | · | · | -9.9
CCCCc1c(O)nc(SCC(=O)NCC2CCCO2)[nH]c1=O (centres undefined) | -0.5 | -10.6 | 93.6*
O=C(C[C@H]1CC[C@H](NC(=O)Nc2cc(F)ccc2F)[C@@H](CO)O1)NCc1ccccn1 | 39.5 | · | -18.3
C[C@@H]1CN([C@@H](C)CO)S(=O)(=O)c2ccc(C#CC3CC3)cc2O[C@@H]1CN(C)Cc1cncnc1 | · | · | -17.1
Cc1cccc(C(=O)N2CCc3cc(-c4nc(NC(=O)Cn5nnc6ccccc6c5=O)sc4C)ccc32)c1 | · | 378.3* | ·
Cc1ccc(-c2nc(-c3ccccn3)sc2CC(=O)O)cc1 | · | 327.9* | -12.9
CO[C@H]1CN(C)C(=O)c2cc(NC(C)=O)ccc2OC[C@H](C)N(S(=O)(=O)c2cn(C)cn2)C[C@H]1C | 0.0 | · | 10.0
CCNS(=O)(=O)c1ccc(OC)c(C(=O)NC2CCCCC2)c1 | 0.0 | 322.7* | 6.8
O=C(Nc1cccc(-c2cccc(F)c2)c1)C1CCN(CC2CCOC2)CC1 (centres undefined) | -5.3 | 270.3* | -17.9
O=C(c1ccc(F)cc1)N1CCC(N2CCCCCC2)CC1 | 4.7 | -5.2 | 144.6*
Cc1ccc2nc(-c3cccc(NC(=O)c4ccc5c(c4)OCCO5)c3)oc2c1 | -3.2 | -4.8 | 110.0*
COc1cc(NC(=O)[C@H]2CCCN2S(=O)(=O)c2cccc3cccnc23)cc(OC)c1OC | 0.5 | -1.2 | 8.6
COCC(=O)N1C[C@@H](C)[C@@H](OC)CN(C)C(=O)c2cc(NS(C)(=O)=O)ccc2OC[C@H]1C | -2.1 | · | 3.2
O=C(Cc1ccc(Cl)cc1)NNC1CC(=O)N(c2ccc3ccccc3c2)C1=O (centres undefined) | -3.1 | 289.0* | ·
CN(C)C(=O)C[C@H]1CC[C@H]2[C@@H](COc3ccc(NC(=O)c4ccc(F)cc4)cc3C(=O)N2C)O1 | -1.3 | · | 5.0
CCOC(=O)CNS(=O)(=O)Cc1ccccc1 | -1.4 | -17.9 | 5.9
COC(=O)C1C2CC3c4[nH]c5cc(OC)ccc5c4CCN3CC2CC(OC2CCCCO2)C1OC (centres undefined) | -0.1 | · | 5.2
Cc1cc(C(=O)Nc2ccc3c(c2)C(=O)N(C)[C@@H]2CC[C@@H](CC(=O)N[C@H](C)c4ccccc4)O[C@H]2CO3)no1 | 7.3 | · | 8.9
CC1CCC(C(=O)NC(C(=O)NCc2ccccn2)C(C)C)CC1 (centres undefined) | -9.0 | 343.6* | ·
Cc1ccc(C(c2c(C)nn(-c3ccccc3)c2N)c2c(C)nn(-c3ccccc3)c2N)cc1 | -2.1 | -4.7 | ·
CC(=O)Nc1ccc2c(c1)C(=O)N(C)[C@@H]1CC[C@@H](CC(=O)NCc3ccc(Cl)cc3)O[C@H]1CO2 | 1.3 | · | -22.6
CC(CCc1ccccc1)NC(=O)CN1CCN(Cc2ccccc2)C1=O (centres undefined) | 7.1 | 342.7 | 0.4
Cc1noc(C)c1C(=O)N(C)C[C@@H]1OCc2ccccc2-c2ccccc2C(=O)N([C@H](C)CO)C[C@H]1C | 0.5 | · | ·
O=C1CCc2ccccc2N1Cc1ccccc1 | -1.0 | 3.9 | 10.8
SMILES | Cneo AK release | SUMO Mot1 rescue | Statin myotox sup
C[C@@H]1CN([C@@H](C)CO)C(=O)Cc2cc(NS(=O)(=O)c3ccc(F)cc3)ccc2O[C@H]1CN(C)Cc1ccc(Oc2ccccc2)cc1 | 0.5 | · | 99.3*
Cc1nc(NCc2ccco2)c2cn[nH]c2n1 | 1.4 | · | 95.3*
COc1ccc(C(=O)Nc2ccc3c(c2)C(=O)N(C)C[C@@H](OC)[C@@H](C)CN(C(C)=O)[C@@H](C)CO3)cc1 | -8.0 | · | -20.6
O=C(O)Cc1sc(-c2ccccc2)nc1-c1ccccc1 | -0.8 | 280.1 | -1.2
C[C@H](CO)N1C[C@H](C)[C@H](CN(C)S(=O)(=O)c2ccc(C#N)cc2)Oc2ncc(C#Cc3cccc(F)c3)cc2C1=O | -0.4 | · | 21.9
C#CCOCCOCCOCCNc1nc(N2CCN(C(=O)CCCCCCCCCCNC(=O)Cn3cc(C[C@@H](C)O)nn3)CC2)nc(N2CCN(C(=O)CCCCCCCCCCNC(=O)[C@@H]([C@H](C)O)n3cc(C)nn3)CC2)n1 | -0.2 | -10.0 | 105.7*
COCCn1c(SCc2ccc(C)cc2)nc2c1c(=O)[nH]c(=O)n2C | 0.7 | -9.8 | 10.6
CCC(=O)N1C[C@H]2[C@@H](c3ccccc31)[C@@H](CO)N2C(=O)Nc1ccccc1 | 44.7 | · | -14.5
O=C(NC1CCCC1)C1CCCN(S(=O)(=O)c2cccc3cccnc23)C1 (centres undefined) | 0.5 | -5.5 | -2.1
COc1ccc(NC(=O)N(C)C[C@H]2Oc3c(NS(=O)(=O)c4ccccc4)cccc3C(=O)N([C@H](C)CO)C[C@H]2C)cc1 | · | · | 21.4
CO[C@@H]1CN(C)C(=O)c2ccc(NC(=O)CC(F)(F)F)cc2OC[C@@H](C)N(S(=O)(=O)c2cn(C)cn2)C[C@@H]1C | -2.4 | · | 6.0
O=S(=O)(c1ccccc1)c1nc(-c2cccs2)oc1NCCCn1ccnc1 | 0.7 | 0.2 | ·
C[C@H]1CCCCO[C@H](CN(C)S(=O)(=O)c2cn(C)cn2)[C@@H](C)CN([C@@H](C)CO)C(=O)c2cc(NS(=O)(=O)c3cn(C)cn3)ccc2O1 | -0.2 | · | ·
C[C@@H]1CN([C@H](C)CO)C(=O)Cc2cc(NC(=O)C3CCCCC3)ccc2O[C@H]1CN(C)Cc1ccc(-c2ccccc2)cc1 | 0.9 | · | 98.7*
C[C@@H]1CN([C@H](C)CO)C(=O)Cc2cc(NC(=O)Cc3ccccc3)ccc2O[C@H]1CN(C)Cc1ccc(Cl)c(Cl)c1 | -7.4 | · | 44.6
Cc1n[nH]c(=O)c2c(NC(=O)COC(=O)Cc3c(F)cccc3Cl)oc(C)c12 | · | -5.0 | ·
COc1cccc(S(=O)(=O)N[C@@H]2CC[C@H](CC(=O)NC3Cc4ccccc4C3)O[C@H]2CO)c1 | 0.7 | · | 0.0
CC(=O)Nc1ccccc1C(=O)C(=O)Nc1cccc(C(=O)NCC2CCCO2)c1 (centres undefined) | · | -0.6 | ·
CCC(=O)N1[C@H](CO)[C@H](c2ccccc2)[C@H]1CN(CC)C(=O)c1cccc(F)c1 | 95.8* | · | -5.7
N#C/C(C(=O)N1CCCCC1)=C1/N=C(NC(=O)c2ccc(F)cc2)c2ccccc21 | 4.7 | -0.2 | 86.5*
COc1ccc(NC(=O)Nc2ccc3c(c2)C(=O)N([C@@H](C)CO)C[C@@H](C)[C@H](CN(C)C(=O)C2CCCCC2)OCCCC[C@@H](C)O3)cc1 | 2.2 | · | 45.6
CC(C)CC#Cc1cnc2c(c1)C(=O)N([C@@H](C)CO)C[C@@H](C)[C@@H](CN(C)C(=O)c1cccc(F)c1)O2 | 100.5* | · | -1.5
COc1ccccc1N1CCN(Cc2nc3ccsc3c(=O)[nH]2)CC1 | 0.8 | 29.1 | 126.2*
C[C@H]1CN([C@@H](C)CO)C(=O)c2cc(-c3cccc(F)c3)cnc2O[C@H]1CN(C)Cc1cccc(F)c1 | · | · | 25.7
O=C(COC(=O)c1c[nH]c(=O)[nH]c1=O)Nc1ccccc1Br | -0.7 | 807.7* | -26.3
SMILES | Cneo AK release | SUMO Mot1 rescue | Statin myotox sup
O=C(Nc1ccccc1F)N[C@@H]1CC[C@H](CCNC(=O)C2CCC2)O[C@@H]1CO | -3.5 | · | 0.3
COc1cc2c(N3CCOCC3)cc(O)c(CC(=O)Nc3ccccc3)c2cc1OC | -2.8 | 87.1 | 114.7*
COC(=O)CCC(=O)Nc1sc(C)c(C)c1C(N)=O | 1.5 | -15.6 | 110.7*
C[C@H](CO)N1C[C@H](C)[C@@H](CN(C)C(=O)Cc2ccccn2)Oc2ncc(C#CC3CCCC3)cc2C1=O | 5.7 | · | -5.5
C[C@H]1CN([C@@H](C)CO)C(=O)Cc2cc(NC(=O)CCCCCC(=O)Nc3ccccc3N)ccc2O[C@@H]1CN(C)Cc1ccc(Cl)c(Cl)c1 | 2.1 | · | 124.0*
CCOC(=O)/C(=N\Nc1cccc(C(F)(F)F)c1)N1CCOCC1 | · | 266.0* | ·
C[C@H]1CN([C@@H](C)CO)C(=O)c2cc(C3=CCCCC3)cnc2O[C@@H]1CN(C)C(=O)c1ccncc1 | 1.3 | · | 25.0
COCCC(=O)NC12CC3CC(CC(C3)C1)C2 | 3.1 | -15.8 | -7.8
CCCOc1ccc(C(=O)NCC(c2ccco2)N(C)C)cc1 (centres undefined) | 1.1 | -7.7 | 3.3
